Calls of active or inactive are those of the source.

Here are results for one molecule from ChEMBL document CHEMBL4339193, “Phenotypic Screening-Based Identification of 3,4-Disubstituted Piperidine Derivatives as Macrophage M2 Polarization Modulators: An Opportunity for Treating Multiple Sclerosis” (J Med Chem, 2019).

The test system of data set [1] is Mus musculus. As to the kind of experiment: Inhibition of M1 polarization in C57BL/6J mouse model of MOG (35 to 55 residues)/pertussis toxin/complete Freund's adjuvant-induced experimental allergic encephalomyelitis assessed as CD86 level in draining lymph nodes at 200 mg/kg, ig administered daily starting from 7 days post-immunization measured after 13 to 19 days post-immunization by flow cytometry analysis (reference value: 18.4%). The data set is classed as functional. More on the design: scale not given: the % may be the effect or the level left. The essentials: (§1)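 MOG35-55/CFA EAE mice were dosed daily in saline from day 7 and sampled between days 13 and 19. Cells came from spleen and dLN by mechanical dissociation and from CNS by collagenase IV/Percoll. They were stained for F4/80 with CD206 (M2) or CD86 (M1), and each was read by flow cytometry as a percentage of total F4/80+ macrophages.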
On the technique in general: In flow cytometry, cells or beads pass a laser one at a time.

Data set [2] has as its system Mus musculus. Briefly: Inhibition of M1 polarization in C57BL/6J mouse model of MOG (35 to 55 residues)/pertussis toxin/complete Freund's adjuvant-induced experimental allergic encephalomyelitis assessed as CD86 level in spleen at 200 mg/kg, ig administered daily starting from 7 days post-immunization measured after 13 to 19 days post-immunization by flow cytometry analysis (reference value: 11.8%). Type of data set: functional. More on the design: scale not given: the % may be the effect or the level left. The gist of the method:
as §1

In data set [3] the test system is Mus musculus. As to the kind of experiment: Antiinflammatory activity in C57BL/6J mouse model of MOG (35 to 55 residues)/pertussis toxin/complete Freund's adjuvant-induced experimental allergic encephalomyelitis assessed as TH17 cell population in spinal cord by measuring IL17 level at 200 mg/kg, ig administered daily starting from 7 days post-immunization measured after 14 to 21 days post-immunization by flow cytometry analysis (reference value: 7.7%). Type of data set: functional. The essentials:
(§2)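 EAE induced with MOG35-55 (2 mg/ml in PBS) emulsified in CFA containing 4 mg/ml heat-killed M. tuberculosis H37Ra, injected s.c. into the neck and both hindlegs. Drug in saline daily from day 7. Between days 13 and 19, CNS mononuclear cells were taken by collagenase IV digestion and a 70%/30% Percoll gradient. Cells were restimulated 5 h with brefeldin A 2 µg/ml, PMA 0.1 µg/ml and ionomycin 0.5 µg/ml, stained for surface CD4, fixed and permeabilised, then stained intracellularly for IFN-γ/IL-17A. Analysed by flow cytometry; n=4 mice per group.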

Data set [4] concerns Mus musculus. As to the kind of experiment: Antiinflammatory activity in C57BL/6J mouse model of MOG (35 to 55 residues)/pertussis toxin/complete Freund's adjuvant-induced experimental allergic encephalomyelitis assessed as TH1 cell population in spinal cord by measuring IFNgamma level at 200 mg/kg, ig administered daily starting from 7 days post-immunization measured after 14 to 21 days post-immunization by flow cytometry analysis (reference value: 22.3%). Type of data set: functional. The gist of the method: as §2

The subject of data set [5] is BMDM. As to the kind of experiment: Modulation of M2 polarization in C57BL/6J mouse BMDM cells assessed as up regulation of CD206 expression at 300 nM measured after 24 hrs by FACS analysis. Type of data set: functional, cell-based. The essentials: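 BMDMs exposed to compound (300 nM, or a range of concentrations) for 24 h. Stained for F4/80 and CD206; % CD206+F4/80+ cells read by flow cytometry. Mean ± SEM, at least three independent experiments.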

Data set [6] has as its system BMDM. As to the kind of experiment: Modulation of M1 polarization in C57BL/6J mouse BMDM cells assessed as up regulation of TNFalpha expression at 300 nM measured after 4 to 24 hrs by Western blot analysis. The data set is classed as cell-based. Particulars: 0.3 µM. The essentials: (§3)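 BMDMs lysed in pH 7.6 buffer with 1% Triton X-100, phosphatase inhibitor and 1 mM PMSF. Proteins separated by SDS-PAGE, blotted to PVDF and probed with anti-Arg-1, anti-Ym1 or anti-TNF-α, then ECL detection; GAPDH as loading control.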
(In general: Immunoblotting shows a protein as a band on a membrane.)

For data set [7], the system named is BMDM. As to the kind of experiment: Modulation of M2 polarization in C57BL/6J mouse BMDM cells assessed as up regulation of YM1 expression at 300 nM measured after 4 to 24 hrs by Western blot analysis. The data set is classed as functional, cell-based. The gist of the method:
as §3

Data set [8] concerns BMDM. Briefly: Modulation of M2 polarization in C57BL/6J mouse BMDM cells assessed as up regulation of Arg1 expression at 300 nM measured after 4 to 24 hrs by Western blot analysis. Type of data set: functional, cell-based. The essentials: as §3
Data set [9] has as its system BMDM. As to the kind of experiment: Inhibition of LPS-induced M1 polarization in C57BL/6J mouse BMDM cells assessed as down regulation of CD86 mRNA expression at 300 nM measured after 24 hrs by qRT-PCR analysis. The data set is classed as functional, cell-based. The essentials: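 BMDMs pre-incubated 24 h with 50 ng/ml LPS to induce M1, then treated 24 h with 300 nM compound. Total RNA extracted with Trizol; Mcp1, Inos and Cd86 mRNA measured by qRT-PCR. Mean ± SEM.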
For orientation: Quantitative PCR measures a nucleic acid by following its amplification.

In data set [10] the test system is RAW264.7. Briefly: Modulation of M2 polarization in mouse RAW264.7 cells assessed as up regulation of CCR2 mRNA expression at 300 nM measured after 24 hrs by qRT-PCR analysis. Type of data set: functional, cell-based.
Data set [11] can be described thus: Ratio of AUC (0 to t) to AUC (0 to infinity) in Sprague-Dawley rat at 10 mg/kg, iv administered as single dose […]. The data set is classed as ADME, organism-based. Particulars: in vivo.
A short description of data set [12]: AUC (0 to infinity) in Sprague-Dawley rat at 10 mg/kg, iv administered as single dose by LC/MS analysis. The data set is classed as ADME, organism-based. Also noted: dose 10 mg/kg, time infinity, route intravenous. Particulars: in vivo. The essentials:
(§4)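 Single dose in rats; venous blood (100 µL) drawn at 0, 0.5, 1, 2, 4, 8 and 12 h, plasma separated by centrifugation and held at -20 °C. Compound measured by LC/MS; Cmax, Tmax, t1/2 and AUC derived from the concentration–time data.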

The nature of data set [13]: AUC (0 to t) in Sprague-Dawley rat at 10 mg/kg, iv administered as single dose by LC/MS analysis. The data set is classed as ADME, organism-based. Particulars: in vivo. The gist of the method:
as §4

A short description of data set [14]: Half life in Sprague-Dawley rat at 50 mg/kg, po administered as single dose via gavage by LC/MS analysis. The data set is classed as ADME, organism-based. Particulars: in vivo. The gist of the method: as §4
In data set [15] the test system is RAW264.7. Briefly: Inhibition of LPS-induced M1 polarization in mouse RAW264.7 cells assessed as down regulation of Mcp1 mRNA expression at 300 nM measured after 24 hrs by qRT-PCR analysis relative to control. The data set is classed as functional, cell-based. The gist of the method:
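RAW264.7 cells pre-treated with LPS (50 ng/ml) for 24 h, then given 300 nM compound for 24 h. Mcp1 mRNA quantified by qRT-PCR relative to control. Mean ± SEM.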

In data set [16] the test system is RAW264.7. Briefly: Modulation of M1 polarization in mouse RAW264.7 cells assessed as change in Mcp1 mRNA expression at 300 nM measured after 24 hrs by qRT-PCR analysis relative to control. Type of data set: functional, cell-based. Particulars: RAW264.7, 24 h, read-out: FC. The essentials:
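RAW264.7 cells (DMEM, 10% FBS) exposed 24 h to 300 nM compound alone; LPS 50 ng/ml as positive control. Mcp1 mRNA by qRT-PCR; fold change = dosed group level / control group level.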

In data set [17] the test system is BMDM. Briefly: Antiinflammatory activity in LPS-induced C57BL/6J mouse BMDM cells assessed as suppression of M1 macrophage-stimulated CD4 positive T-cell proliferation at 300 nM preincubated for 48 hrs followed by CD4 positive T-cell addition and measured after 72 hrs by CFSE dye based FACS analysis. Type of data set: functional. The gist of the method: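 BMDMs given 300 nM compound with 50 ng/ml LPS for 48 h on day 5 of differentiation; drug removed day 7. Cells then cocultured 1:1 with CFSE-labelled negatively selected naïve CD4+ T cells plus 500 ng/ml anti-CD3 and 500 ng/ml anti-CD28. T-cell proliferation (CFSE MFI, % proliferated) read by flow cytometry after 72 h. Mean ± SEM, at least three independent experiments.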

On to `Cl.Cn1ncc(Cl)c1-c1ccc(C(=O)N[C@@H]2CNCC[C@H]2c2cccc(F)c2)cc1`, for which the Activity in the data set on Mus musculus [1] is on record as 11.5%; with Mus musculus [2], 6.9%; in the data set on Mus musculus [3], 4.5%; with Mus musculus [4] it was 11.4%; with BMDM [6], “Non-Toxic”. For the same molecule, the outcome in the data set with BMDM [5], in the data set with BMDM [7], with BMDM [8], with RAW264.7 [10] and in the data set with BMDM [17] was Active. Besides, the inhibition entry with BMDM [9] and in the data set on RAW264.7 [15] was “Active” in each case. The “Ratio AUC” value in data set [11] turned out to be 98.75%. The AUC(0-inf) in [12] was found to be 1870 ng·h/mL. The AUC(0-t) in data set [13] worked out at 1840 ng·h/mL. Also, the half-life in [14] is 466 min. For the same molecule, the fold induction at 0.3 µM with RAW264.7 [16] was determined as 1.47.

The term AUC(0-inf) denotes total exposure, with the tail of the curve extrapolated. Broadly, the AUC(0-t) is exposure summed from dosing to a finite time, without extrapolation to infinity. As usually defined, the half-life is the time needed for the level to fall by half in the phase considered.
